Assay results from ChEMBL document CHEMBL1125486, “Inhibitors of blood platelet cAMP phosphodiesterase. 3. 1,3-Dihydro-2H-imidazo[4,5-b]quinolin-2-one derivatives with enhanced aqueous solubility” (J Med Chem, 1992).
In brackets after ≈: the same amount, converted by molar mass.

What was measured:
[1] = organism: Homo sapiens; test: Inhibition of ADP induced aggregation of human platelets after 15 min of incubation of the drug with PRP prior to the addition of ADP; format: functional; conditions: 0.25 h
[2] = Aqueous solubility; format: physicochemical; conditions: water; read-out: S
In short: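 Water (0.5 mL) added to 10 mg compound at room temperature, diluted up to […] unless dissolution occurred.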

[3] = organism: Homo sapiens; test: Inhibition of ADP-induced aggregation of human platelets; format: functional
[4] = biological target: T1, Phosphodiesterase 3 (Homo sapiens, UniProt Q14432+Q13370); test: Inhibition of human platelet c-AMP phosphodiesterase PDE 3
[5] = Solubility in 0.25 N HCl solution; format: physicochemical; conditions: read-out: S
In short: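 Solubility tested as for water, 0.5 mL solvent on 10 mg solid at room temperature with up to […] dilution, but in 0.25 N HCl solution.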

[6] = system: Oryctolagus cuniculus; test: Inhibition of laser induced thrombus formation in microvasculature of rabbit ear chamber at a dose of 0.3 mg/kg; format: functional
In short: (§1)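 Conscious rabbits, laser-induced microvessel thrombosis, oral dosing; 10 trials 2 h post-dose compared with 10 predose trials in same rabbit; mean thrombus area, % inhibition; at least three rabbits per compound.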

[7] = system: Oryctolagus cuniculus; test: Inhibition of laser induced thrombus formation in microvasculature of rabbit ear chamber at dose of 0.03 mg/kg; format: functional; in short: as §1
[8] = system: Oryctolagus cuniculus; test: Inhibition of laser induced thrombus formation in microvasculature of rabbit ear chamber at a peroral dose of 0.1 mg/kg; format: functional; conditions: route oral; in short: as §1
[9] = biological target: T1, Phosphodiesterase 3; test: Inhibition of human platelet cAMP phosphodiesterase PDE 3
In short: (§2)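 Human platelet cAMP PDE enzyme preparation; IC50 read from plots of cAMP hydrolysis against compound concentration; mean of duplicate determinations; BMY 20844 positive control.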

[10] = biological target: T1, Phosphodiesterase 3; test: Inhibition of human platelet cAMP Phosphodiesterase PDE 3; in short: as §2
[11] = organism: Oryctolagus cuniculus; test: Inhibition of laser induced thrombus formation in microvasculature of rabbit ear chamber; format: functional, organism-based; in short: as §1
[12] = system: Oryctolagus cuniculus; test: Inhibition of laser induced thrombus formation in microvasculature of rabbit ear chamber at a peroral dose of 3 mg/kg; format: functional; conditions: route oral; in short: as §1
[13] = system: Oryctolagus cuniculus; test: Inhibition of laser induced thrombus formation in microvasculature of rabbit ear chamber at a peroral dose of 1 mg/kg; format: functional; conditions: route oral; in short: as §1

Row | SMILES | solubility [2] [µg/mL] | EC50 [3] [nM] | IC50 [4] [nM] | other results
1 | O=C(c1ccccc1)N1CCN(c2ccc3[nH]c4nc(O)nc-4cc3c2)CC1 | < 10000 | 6820 | 600 | –
2 | O=C(CCCOc1ccc2[nH]c3nc(O)nc-3cc2c1)N1CCN(CC2CCCCO2)CC1 (stereo not given) | > 10000 | 2020 | 0.7 | –
3 | CN(C(=O)C1CCN(c2ccc3[nH]c4nc(O)nc-4cc3c2)CC1)C1CCCCC1 | < 10000 | > 37000 | – | –
4 | CN(CCc1ccccn1)C(=O)CCCOc1ccc2[nH]c3nc(O)nc-3cc2c1 | > 10000 | 12400 | 4.5 | –
5 | O=C(CCCOc1ccc2[nH]c3nc(O)nc-3cc2c1)N1CCN(Cc2ccc(F)cc2)CC1 | > 10000 | 530 | 2 | –
6 | O=C1CN2Cc3cc(OCCCC(=O)N4CCN(CC5CCCCC5)CC4)ccc3N=C2N1 | > 5000 | 7230 | 6 | –
7 | CN1CCCC1CCNC(=O)CCCOc1ccc2[nH]c3nc(O)nc-3cc2c1 (stereo not given) | – | 79800 | 20 | solubility [5]: > 10000 µg/mL
8 | O=C(CCCOc1ccc2[nH]c3nc(O)nc-3cc2c1)NCCN1CCCCC1 | > 20000 | 4500 | 4 | –
9 | O=C(CCCOc1ccc2[nH]c3nc(O)nc-3cc2c1)N1CCN(Cc2ccccc2)CC1 | > 10000 | – | 0.7 | inhibition in vivo at 0.3 mg/kg [6]: 64%; inhibition in vivo at 0.03 mg/kg [7]: 41%; inhibition in vivo at 0.1 mg/kg [8]: 50%
10 | O=C(CCCCCOc1ccc2[nH]c3nc(O)nc-3cc2c1)N1CCN(CC2CCCCC2)CC1 | > 10000 | 710 | 0.6 | –
11 | O=C(CCCOc1ccc2[nH]c3nc(O)nc-3cc2c1)N1CCN(c2ccccn2)CC1 | > 10000 | 670 | 5 | –
12 | O=C1CN2Cc3cc(OCCCC(=O)N4CCN(Cc5ccccc5)CC4)ccc3N=C2N1 | > 5000 | 4150 | 8 | –
13 | O=C(CCCOc1ccc2[nH]c3nc(O)nc-3cc2c1)N1CCC(N2CCCCC2)CC1 | > 10000 | 11400 | 5 | –
14 | O=C(CCCOc1ccc2[nH]c3nc(O)nc-3cc2c1)N1CCN(Cc2ccc(C(F)(F)F)cc2)CC1 | < 10000 | 2110 | 0.4 | –
15 | O=C(CCCOc1ccc2[nH]c3nc(O)nc-3cc2c1)N1CCN(c2cccc(C(F)(F)F)c2)CC1 | < 10000 | 720 | 0.6 | –
16 | CCN(CC)c1ccc2[nH]c3nc(O)nc-3cc2c1 | > 10000 | 1420 | – | IC50 [9]: 70 nM
17 | O=C(CCCOc1ccc2[nH]c3nc(O)nc-3cc2c1)N1CCNCC1 | > 10000 | 53700 | 40 | –
18 | CCOC(=O)N1CCN(c2ccc3[nH]c4nc(O)nc-4cc3c2)CC1 | < 10000 | 3520 | 700 | –
19 | O=C(CCCOc1ccc2[nH]c3nc(O)nc-3cc2c1)N1CCN(c2ncccn2)CC1 | > 10000 | 1220 | 7 | –

Row | SMILES | solubility [2] [µg/mL] | EC50 [3] [nM] | IC50 [4] [nM] | other results
20 | Oc1nc2cc3cc(N4CCN(c5ccccc5)CC4)ccc3[nH]c-2n1 | < 10000 | 8060 | 5000 | –
21 | O=C(CCCOc1ccc2[nH]c3nc(O)nc-3cc2c1)N1CCN(CC(=O)N2CCCC2)CC1 | > 10000 | > 56500 | – | IC50 [10]: 6 nM
22 | CC(C)CN1CCN(C(=O)CCCOc2ccc3[nH]c4nc(O)nc-4cc3c2)CC1 | > 10000 | 2430 | 1 | –
23 | COCCN1CCN(C(=O)CCCOc2ccc3[nH]c4nc(O)nc-4cc3c2)CC1 | > 10000 | 20800 | 7 | –
24 | O=C(O)C1CCN(c2ccc3[nH]c4nc(O)nc-4cc3c2)CC1 | < 10000 | 30200 | 20 | –
25 | CCCC(CCC)CN1CCN(C(=O)CCCOc2ccc3[nH]c4nc(O)nc-4cc3c2)CC1 | < 10000 | 680 | 0.4 | –
26 | O=C(CCCOc1ccc2[nH]c3nc(O)nc-3cc2c1)N1CCN(Cc2cccc(C(F)(F)F)c2)CC1 | 2000 (≈ 3.89 mM) | 920 | 9 | –
27 | O=C(CCCOc1ccc2[nH]c3nc(O)nc-3cc2c1)N1CCN(C2CCCCCC2)CC1 | > 10000 | 750 | 0.9 | –
28 | Oc1nc2cc3cc(N4CCCC4)ccc3[nH]c-2n1 | < 10000 | 2030 | – | –
29 | O=C(CCCOc1ccc2[nH]c3nc(O)nc-3cc2c1)N1CCN(CC2CCCC2)CC1 | > 10000 | 1300 | 0.5 | –
30 | Cn1c(O)nc2nc3ccc(OCCCC(=O)N4CCN(CC5CCCCC5)CC4)cc3cc21 | > 10000 | > 58100 | 80 | –
31 | O=C(CCCOc1ccc2[nH]c3nc(O)nc-3cc2c1)NC1CCN(Cc2ccccc2)CC1 | > 20000 | 3700 | 0.7 | –
32 | CCOC(=O)CN1CCN(C(=O)CCCOc2ccc3[nH]c4nc(O)nc-4cc3c2)CC1 | > 10000 | 2440 | 2 | –
33 | O=C(CCCOc1ccc2[nH]c3nc(O)nc-3cc2c1)NC1CN2CCC1CC2 (stereo not given) | > 10000 | 12400 | 40 | –
34 | CN1CCN(C(=O)CCCOc2ccc3[nH]c4nc(O)nc-4cc3c2)CC1 | > 20000 | 8900 | 7 | –
35 | COc1ccc(C(=O)N2CCN(c3ccc4[nH]c5nc(O)nc-5cc4c3)CC2)cc1OC | < 10000 | 37900 | – | –
36 | Oc1nc2cc3cc(N4CCCCC4)ccc3[nH]c-2n1 | > 10000 | 900 | – | inhibition in vivo at 3 mg/kg [12]: 59%; inhibition in vivo at 1 mg/kg [13]: 32%
37 | Cn1c(O)nc2nc3ccc(OCCCC(=O)N4CCN(Cc5ccccc5)CC4)cc3cc21 | > 10000 | > 59100 | 30 | –

The remaining compounds from weak to strong by EC50 [3], led by results:

Row | solubility [2] [µg/mL] | EC50 [3] [nM] | IC50 [4] [nM] | SMILES | other results
38 | > 10000 | 520 | 3 | COc1ccc(CN2CCN(C(=O)CCCOc3ccc4[nH]c5nc(O)nc-5cc4c3)CC2)cc1 | –
39 | > 10000 | 510 | 0.4 | O=C(CCCOc1ccc2[nH]c3nc(O)nc-3cc2c1)N1CCN(CC2CCCCC2)CC1 | IC50 [1]: 100 nM
40 | > 10000 | 430 | 1 | CCC(CC)CN1CCN(C(=O)CCCOc2ccc3[nH]c4nc(O)nc-4cc3c2)CC1 | –
41 | > 10000 | 380 | 0.7 | O=C(CCCOc1ccc2[nH]c3nc(O)nc-3cc2c1)N1CCN(Cc2cccs2)CC1 | –
42 | > 10000 | 380 | 0.7 | O=C(CCCOc1ccc2[nH]c3nc(O)nc-3cc2c1)N1CCN(Cc2ccsc2)CC1 | –
43 | 10000 (≈ 20.4 mM) | 330 | 0.9 | O=C(CCCOc1ccc2[nH]c3nc(O)nc-3cc2c1)N1CCN(Cc2ccc3c(c2)OCO3)CC1 | –
44 | < 10000 | 290 | 0.2 | O=C(CCCOc1ccc2[nH]c3nc(O)nc-3cc2c1)N1CCN(CC2CCCCCC2)CC1 | –
45 | < 10000 | 280 | – | COC(=O)C1CCN(c2ccc3[nH]c4nc(O)nc-4cc3c2)CC1 | –
46 | < 10000 | 270 | 0.3 | CC(C)(C)OC(=O)N1CCN(C(=O)CCCOc2ccc3[nH]c4nc(O)nc-4cc3c2)CC1 | –
47 | < 10000 | 250 | 20 | Oc1nc2cc3cc(N4CCOCC4)ccc3[nH]c-2n1 | –
48 | < 10000 | 190 | 2 | O=C(CCCOc1ccc2[nH]c3nc(O)nc-3cc2c1)N1CCN(CCc2ccccc2)CC1 | –
49 | < 10000 | 170 | 2 | O=C(CCCOc1ccc2[nH]c3nc(O)nc-3cc2c1)N1CCN(Cc2ccc(Cl)cc2)CC1 | –
50 | < 10000 | 130 | 0.3 | O=C(CCCOc1ccc2[nH]c3nc(O)nc-3cc2c1)N1CCN(C(c2ccc(F)cc2)c2ccc(F)cc2)CC1 | –
51 | < 10000 | 110 | 0.3 | O=C(CCCOc1ccc2[nH]c3nc(O)nc-3cc2c1)N1CCN(CCc2ccccc2C(F)(F)F)CC1 | –
52 | < 10000 | 62 | 3 | O=C(CCCOc1ccc2[nH]c3nc(O)nc-3cc2c1)N1CCN(C(c2ccccc2)c2ccccc2)CC1 | –
53 | < 10000 | 54 | 0.2 | O=C(CCCOc1ccc2[nH]c3nc(O)nc-3cc2c1)N1CCN(CCC2CCCCC2)CC1 | –
54 | > 10000 | 51 | 0.03 | O=C(CCCCOc1ccc2[nH]c3nc(O)nc-3cc2c1)N1CCN(CC2CCCCC2)CC1 | IC50 [11]: 0.03 mg/kg; inhibition in vivo at 0.1 mg/kg [8]: > 50%
55 | < 10000 | 50 | 2 | O=C(CCCOc1ccc2[nH]c3nc(O)nc-3cc2c1)N1CCN(c2ccccc2)CC1 | –
56 | > 10000 | 47 | 0.08 | O=C(CCCCOc1ccc2[nH]c3nc(O)nc-3cc2c1)N1CCN(Cc2ccccc2)CC1 | –
